# How the values were obtained:
# Details in all cases: stereoisomer not certain
# [1] = molecular target: T1, OR1G1 (Homo sapiens) (UniProt P47890)
# T1 sequence (whole entry): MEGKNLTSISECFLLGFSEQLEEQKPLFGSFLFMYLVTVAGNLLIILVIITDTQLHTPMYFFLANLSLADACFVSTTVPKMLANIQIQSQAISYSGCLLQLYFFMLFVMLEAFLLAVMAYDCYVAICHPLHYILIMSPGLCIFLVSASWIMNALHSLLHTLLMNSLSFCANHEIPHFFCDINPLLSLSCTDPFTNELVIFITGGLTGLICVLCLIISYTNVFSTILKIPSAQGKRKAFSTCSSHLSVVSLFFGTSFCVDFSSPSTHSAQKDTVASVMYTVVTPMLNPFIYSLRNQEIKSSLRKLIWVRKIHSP
# Procedure, shortened: (§1)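 Each entry records the cell line, G-protein, co-transfected protein and tags used. Methods varied with the source, often transient luciferase assays in mammalian cell lines. A receptor–molecule pair is called responsive (active) if the original authors judged its signal statistically different from baseline and non-responsive (inactive) otherwise.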
# [2] = molecular target: T2, OR1F12P (Homo sapiens) (UniProt Q8NHA8)
# T2 sequence (whole entry): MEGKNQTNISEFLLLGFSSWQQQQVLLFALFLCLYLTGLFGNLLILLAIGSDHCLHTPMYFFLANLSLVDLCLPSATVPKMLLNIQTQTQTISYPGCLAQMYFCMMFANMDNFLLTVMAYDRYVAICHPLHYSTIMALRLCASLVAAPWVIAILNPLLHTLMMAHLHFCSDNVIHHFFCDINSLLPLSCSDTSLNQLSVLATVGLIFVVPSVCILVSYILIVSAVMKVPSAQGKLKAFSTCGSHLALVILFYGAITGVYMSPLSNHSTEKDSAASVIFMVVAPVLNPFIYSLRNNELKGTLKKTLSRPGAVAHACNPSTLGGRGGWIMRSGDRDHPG
# Procedure, shortened: as §1
# [3] = molecular target: T3, OR1I1 (Homo sapiens) (UniProt O60431)
# T3 sequence (whole entry): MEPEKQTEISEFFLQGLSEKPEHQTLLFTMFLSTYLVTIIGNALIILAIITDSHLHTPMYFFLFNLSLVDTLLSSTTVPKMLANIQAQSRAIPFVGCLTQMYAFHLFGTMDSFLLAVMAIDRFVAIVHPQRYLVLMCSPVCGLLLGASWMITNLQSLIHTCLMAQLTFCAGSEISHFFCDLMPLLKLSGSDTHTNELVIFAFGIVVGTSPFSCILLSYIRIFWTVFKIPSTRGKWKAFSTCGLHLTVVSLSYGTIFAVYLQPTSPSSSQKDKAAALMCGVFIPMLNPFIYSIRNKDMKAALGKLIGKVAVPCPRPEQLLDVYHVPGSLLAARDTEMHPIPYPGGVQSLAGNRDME
# Procedure, shortened: as §1
# [4] = molecular target: T4, OR1J1 (Homo sapiens) (UniProt Q8NGS3)
# T4 sequence (whole entry): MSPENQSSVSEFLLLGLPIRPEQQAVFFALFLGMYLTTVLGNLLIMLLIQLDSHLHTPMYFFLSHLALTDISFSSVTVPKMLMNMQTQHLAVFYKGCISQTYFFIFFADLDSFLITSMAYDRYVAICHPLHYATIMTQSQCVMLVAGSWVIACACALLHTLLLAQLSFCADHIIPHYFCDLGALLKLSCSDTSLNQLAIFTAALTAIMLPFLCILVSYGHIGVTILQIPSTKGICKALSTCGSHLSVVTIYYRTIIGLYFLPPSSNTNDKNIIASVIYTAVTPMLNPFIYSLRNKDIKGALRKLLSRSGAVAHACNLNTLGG
# Procedure, shortened: as §1
# [5] = molecular target: T5, OR1J2 (Homo sapiens) (UniProt Q8NGS2)
# T5 sequence (whole entry): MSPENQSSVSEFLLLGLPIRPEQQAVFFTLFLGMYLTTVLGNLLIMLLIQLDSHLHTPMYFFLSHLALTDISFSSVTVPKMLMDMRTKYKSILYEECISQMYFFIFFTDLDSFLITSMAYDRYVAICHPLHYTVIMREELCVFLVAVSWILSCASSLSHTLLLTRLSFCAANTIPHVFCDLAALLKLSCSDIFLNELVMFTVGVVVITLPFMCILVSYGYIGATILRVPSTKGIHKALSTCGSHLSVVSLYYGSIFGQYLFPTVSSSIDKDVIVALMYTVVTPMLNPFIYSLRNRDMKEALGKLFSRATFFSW
# Procedure, shortened: as §1
# [6] = molecular target: T6, OR1J4 (Homo sapiens) (UniProt Q8NGS1)
# T6 sequence (whole entry): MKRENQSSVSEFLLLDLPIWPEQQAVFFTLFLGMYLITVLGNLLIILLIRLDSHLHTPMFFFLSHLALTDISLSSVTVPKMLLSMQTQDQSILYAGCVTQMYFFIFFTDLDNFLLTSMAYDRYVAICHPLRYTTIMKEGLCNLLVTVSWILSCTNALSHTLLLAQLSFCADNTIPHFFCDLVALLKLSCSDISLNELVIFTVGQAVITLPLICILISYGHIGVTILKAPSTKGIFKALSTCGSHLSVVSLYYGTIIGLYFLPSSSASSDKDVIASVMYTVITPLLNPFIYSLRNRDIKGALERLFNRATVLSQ
# Procedure, shortened: as §1
# [7] = molecular target: T7, OR1K1 (Homo sapiens) (UniProt Q8NGR3)
# T7 sequence (whole entry): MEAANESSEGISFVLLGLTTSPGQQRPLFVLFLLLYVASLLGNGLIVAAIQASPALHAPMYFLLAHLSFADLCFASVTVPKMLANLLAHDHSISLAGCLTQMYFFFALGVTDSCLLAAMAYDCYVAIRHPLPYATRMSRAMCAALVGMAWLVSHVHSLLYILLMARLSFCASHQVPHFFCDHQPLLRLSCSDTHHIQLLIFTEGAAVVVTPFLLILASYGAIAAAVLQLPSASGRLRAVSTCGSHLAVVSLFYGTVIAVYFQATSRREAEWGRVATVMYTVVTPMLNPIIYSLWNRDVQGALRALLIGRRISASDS
# Procedure, shortened: as §1
# [8] = molecular target: T8, OR1L1 (Homo sapiens) (UniProt Q8NH94)
# T8 sequence (whole entry): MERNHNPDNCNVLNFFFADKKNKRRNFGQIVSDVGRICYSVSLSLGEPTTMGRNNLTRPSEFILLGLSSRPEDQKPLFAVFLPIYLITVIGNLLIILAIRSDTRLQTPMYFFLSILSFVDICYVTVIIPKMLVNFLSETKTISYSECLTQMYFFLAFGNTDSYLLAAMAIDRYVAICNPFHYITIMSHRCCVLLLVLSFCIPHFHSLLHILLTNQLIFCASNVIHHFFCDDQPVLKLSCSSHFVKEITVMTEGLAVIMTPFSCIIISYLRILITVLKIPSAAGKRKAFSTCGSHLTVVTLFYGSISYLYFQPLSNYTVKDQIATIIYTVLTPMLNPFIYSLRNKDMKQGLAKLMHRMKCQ
# Procedure, shortened: as §1
# [9] = molecular target: T9, OR1L3 (Homo sapiens) (UniProt Q8NH93)
# T9 sequence (whole entry): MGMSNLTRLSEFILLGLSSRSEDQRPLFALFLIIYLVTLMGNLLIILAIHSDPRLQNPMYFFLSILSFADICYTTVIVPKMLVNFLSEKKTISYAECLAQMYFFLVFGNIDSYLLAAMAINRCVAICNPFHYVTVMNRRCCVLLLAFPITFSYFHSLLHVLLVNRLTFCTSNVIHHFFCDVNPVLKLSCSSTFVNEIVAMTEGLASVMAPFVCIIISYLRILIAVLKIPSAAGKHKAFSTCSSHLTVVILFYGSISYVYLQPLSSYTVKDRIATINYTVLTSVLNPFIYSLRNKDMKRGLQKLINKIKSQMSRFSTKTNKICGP
# Procedure, shortened: as §1
# [10] = molecular target: T10, OR1L4 (Homo sapiens) (UniProt Q8NGR5)
# T10 sequence (whole entry): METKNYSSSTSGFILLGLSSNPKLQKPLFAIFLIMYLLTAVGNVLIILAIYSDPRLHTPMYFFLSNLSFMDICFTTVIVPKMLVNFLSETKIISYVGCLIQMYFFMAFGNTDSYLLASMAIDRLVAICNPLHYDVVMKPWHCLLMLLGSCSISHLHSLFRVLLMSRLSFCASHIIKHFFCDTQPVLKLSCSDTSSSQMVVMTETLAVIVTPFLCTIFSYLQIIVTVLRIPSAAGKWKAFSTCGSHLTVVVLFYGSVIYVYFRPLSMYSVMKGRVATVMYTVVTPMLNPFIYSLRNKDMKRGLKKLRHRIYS
# Procedure, shortened: as §1
# [11] = molecular target: T11, OR1L6 (Homo sapiens) (UniProt Q8NGR2)
# T11 sequence (whole entry): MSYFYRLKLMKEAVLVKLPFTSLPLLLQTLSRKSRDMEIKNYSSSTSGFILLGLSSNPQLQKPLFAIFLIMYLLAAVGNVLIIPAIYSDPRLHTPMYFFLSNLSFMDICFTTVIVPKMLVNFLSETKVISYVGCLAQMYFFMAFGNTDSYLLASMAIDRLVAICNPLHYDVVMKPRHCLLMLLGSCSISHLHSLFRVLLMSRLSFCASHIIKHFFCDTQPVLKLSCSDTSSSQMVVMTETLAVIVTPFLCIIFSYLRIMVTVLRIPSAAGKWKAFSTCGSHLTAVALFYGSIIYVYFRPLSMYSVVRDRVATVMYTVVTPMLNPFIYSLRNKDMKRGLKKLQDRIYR
# Procedure, shortened: as §1
# [12] = molecular target: T12, OR1L8 (Homo sapiens) (UniProt Q8NGR8)
# T12 sequence (whole entry): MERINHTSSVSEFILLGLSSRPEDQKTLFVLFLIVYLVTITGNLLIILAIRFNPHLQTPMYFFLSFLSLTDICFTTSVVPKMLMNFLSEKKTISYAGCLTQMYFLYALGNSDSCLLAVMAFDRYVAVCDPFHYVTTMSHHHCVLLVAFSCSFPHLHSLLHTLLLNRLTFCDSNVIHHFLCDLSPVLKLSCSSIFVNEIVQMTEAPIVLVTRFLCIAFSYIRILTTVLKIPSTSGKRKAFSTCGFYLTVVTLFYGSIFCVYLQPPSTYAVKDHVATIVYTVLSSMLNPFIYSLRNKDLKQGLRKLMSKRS
# Procedure, shortened: as §1
# [13] = molecular target: T13, OR1M1 (Homo sapiens) (UniProt Q8NGA1)
# T13 sequence (whole entry): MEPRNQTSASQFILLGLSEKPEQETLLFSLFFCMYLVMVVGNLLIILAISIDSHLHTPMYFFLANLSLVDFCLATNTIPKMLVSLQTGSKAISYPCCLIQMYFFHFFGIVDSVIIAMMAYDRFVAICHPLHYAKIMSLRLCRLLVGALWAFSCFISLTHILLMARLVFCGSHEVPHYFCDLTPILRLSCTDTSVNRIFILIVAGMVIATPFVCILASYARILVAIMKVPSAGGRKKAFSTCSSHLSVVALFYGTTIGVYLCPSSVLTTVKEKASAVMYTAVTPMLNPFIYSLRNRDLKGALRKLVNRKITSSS
# Procedure, shortened: as §1
# [14] = molecular target: T14, OR1N1 (Homo sapiens) (UniProt Q8NGS0)
# T14 sequence (whole entry): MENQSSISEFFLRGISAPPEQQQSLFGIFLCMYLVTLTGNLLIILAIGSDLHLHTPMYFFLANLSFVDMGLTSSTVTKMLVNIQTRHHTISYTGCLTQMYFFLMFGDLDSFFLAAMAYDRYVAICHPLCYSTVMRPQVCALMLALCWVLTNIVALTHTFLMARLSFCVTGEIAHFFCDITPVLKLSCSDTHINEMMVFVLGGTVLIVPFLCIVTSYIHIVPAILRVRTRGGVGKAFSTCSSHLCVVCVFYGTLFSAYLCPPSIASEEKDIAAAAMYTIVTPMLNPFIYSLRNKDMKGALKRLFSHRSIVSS
# Procedure, shortened: as §1
smiles,measurement,setting,value
CCCCCCCCCC(=O)OCC,odorant receptor agonist call,[1],active
CCC(=O)O,odorant receptor agonist call,[1],inactive
CCCCCC(S)C(C)CO (stereo not drawn),odorant receptor agonist call,[2],inactive
same,odorant receptor agonist call,[1],inactive
same,odorant receptor agonist call,[3],inactive
same,odorant receptor agonist call,[4],inactive
same,odorant receptor agonist call,[5],inactive
same,odorant receptor agonist call,[6],inactive
same,odorant receptor agonist call,[7],inactive
same,odorant receptor agonist call,[8],inactive
same,odorant receptor agonist call,[9],inactive
same,odorant receptor agonist call,[10],inactive
same,odorant receptor agonist call,[11],inactive
same,odorant receptor agonist call,[12],inactive
same,odorant receptor agonist call,[13],inactive
same,odorant receptor agonist call,[14],inactive
CCCCCCC(=O)OCC,odorant receptor agonist call,[1],inactive
CCCCCCCCC(=O)OC,odorant receptor agonist call,[1],active
